PMC7439439 (Science Advances, 2020)
Read-outs that look alike come from different tables or passages of the source.

What was measured:
[1] = Safety in mice; format: in vivo
[2] = system: SF8628 orthotopic DIPG tumors; test: Orthotopic SF8628 xenograft, histology after treatment; format: in vivo, SCID mice
Procedure, shortened: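 NOD/SCID mice received 1 million luciferase-transduced SF8628 cells stereotactically into the pons (1.0 mm right, 0.5 mm posterior, 5.0 mm deep from lambda). Treatment started 21–24 days later over 2 weeks, using four CED infusions about 72 h apart, each over 6 min at 1.67 μl/min. Brains were then harvested. Nuclei on H&E and Ki67+ nuclei were counted on ≥5 40× fields. Apoptosis index was Cc3+ cells divided by tumour area × cellularity. H3Ac+ nuclei were counted per 10× field after colour deconvolution, Gaussian blur and thresholding.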

[3] = primate studies, oral delivery; cited from earlier work
[4] = system: luciferase-tagged SF8628 flank tumors; test: Flank model of DIPG, intraperitoneal treatment; format: in vivo, athymic-nude mice
Procedure, shortened: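 Athymic-nude mice received subcutaneous right-flank implants of 40-mm3 chunks of luciferase-tagged SF8628 tumours grown in other nude mice. Tumour presence was confirmed by luciferase scan at 1 week. Dosing began at a mean caliper volume of 140 mm3: reference HDAC inhibitor 10 mg/kg, test compound 12 mg/kg (molecular-weight adjusted), or vehicle (10% DMSO, 36% PEG, 54% PBS). Dosing stopped at 1500 mm3 or euthanasia end points. Tumours were harvested on the last treatment day for acetylated-H3 immunoblot with GAPDH as loading control.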

[5] = 11 patients, oral formulation; cited from earlier work
[6] = system: RCAS-based DIPG tumors; test: Survival study in tumor-bearing RCAS mice; format: in vivo
Procedure, shortened: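 DIPG was induced in 3–5-day-old Ntva/p53fl/fl pups by pontine injection of DF1 cells carrying RCAS-PDGFB, H3K27M-GFP, CRE and luciferase. From day 21–24, over 2 weeks, mice received one of: intraperitoneal 10 mg/kg in 10% DMSO/36% PEG/54% PBS; intraperitoneal vehicle; or one or four CEDs of 10 μl, 100 μM in 1% DMSO/PBS (or vehicle), 72 h apart, each over 6 min. End point was ≥10% weight loss on two consecutive measurements, or other end points. Survival was analysed by log-rank.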

[7] = four CED doses at 72-hour intervals

For `Cc1[nH]c2ccccc2c1CCNCc1ccc(/C=C/C(=O)NO)cc1` [panobinostat], the “toxicity after systemic injections” value [1] was “significant toxicities including weight loss”, the “H3Ac in tumor cells versus intraperitoneal vehicle” value [2, 7] was “increase in H3Ac in tumor cells” and the “Ki67+ cycling cells versus vehicle” value [2, 7] was “decrease in overall Ki67^+ cycling cells”. The “apoptotic cell death, cleaved caspase-3 positive cells” value [2, 7] was “increase in apoptotic cell death”, the “tumor cellularity versus vehicle” value ([2]; four CED doses at 72-hour intervals, H&E) was “decrease in tumor cellularity” and the “histological effects (cellularity, Ki67, Cc3, H3Ac)” value ([2]; systemic treatment) was “failed to achieve any of these results”. The “detection in CSF” value [3] was “failed at detecting significant amounts”, the “H3Ac in tumors by Western blotting” value ([4]; animals sacrificed on the last day of treatment) was “recovery of H3Ac” and the “tumor growth compared to vehicle” value ([4]; caliper tumor volume, daily intraperitoneal for 2 weeks) was “slowed down tumor growth”. For the same compound, the “detection in CSF” value [5] was “not detected”, the median survival ([6]; 4× CED, 10 μl 100 μM, 72 hours apart) was 63 days and the median survival ([6]; intraperitoneally, 10 mg/kg, over 2 weeks) was 35 days. For the same compound, the median survival ([6]; single CED session, 10 μl 100 μM) was 37.5 days.
